# Assay outcomes deposited in PubChem by several laboratories.
# Only some compounds are listed: those with a hit (about 2.5% of all), similar ones and a draw of the others.
# Vif imaging: inhibitors of HIV Vif | inhibition, % at 7.49 µM | 0.35% of 340,000 active | HEK293T cells, Vif self-association by quenched fluorescence, imaging, 24 h; in the data active means inhibition above about 50%, passing the limit was not always enough; inconclusive means no clear call, values can overlap the other calls; inactive means below about 31%
# SR-BI HDL uptake: inhibitors of mouse SR-BI mediated HDL lipid uptake | Q61009 | ldlA[mSR-BI] CHO cells, DiI-HDL uptake fluorescence, 3 h | inhibition, % at 12.5 µM | 0.96% of 320,000 active | AID 488896;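 active means mean replicate inhibition of at least 70% and a set share of replicates each scoring 70 or more; inconclusive means meets just one of the two criteria; inactive means fails both criteria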;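 further: 0% = median of neutral control wells and 100% = median of positive control wells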
# Target sequence (Q61009 whole entry, looked up): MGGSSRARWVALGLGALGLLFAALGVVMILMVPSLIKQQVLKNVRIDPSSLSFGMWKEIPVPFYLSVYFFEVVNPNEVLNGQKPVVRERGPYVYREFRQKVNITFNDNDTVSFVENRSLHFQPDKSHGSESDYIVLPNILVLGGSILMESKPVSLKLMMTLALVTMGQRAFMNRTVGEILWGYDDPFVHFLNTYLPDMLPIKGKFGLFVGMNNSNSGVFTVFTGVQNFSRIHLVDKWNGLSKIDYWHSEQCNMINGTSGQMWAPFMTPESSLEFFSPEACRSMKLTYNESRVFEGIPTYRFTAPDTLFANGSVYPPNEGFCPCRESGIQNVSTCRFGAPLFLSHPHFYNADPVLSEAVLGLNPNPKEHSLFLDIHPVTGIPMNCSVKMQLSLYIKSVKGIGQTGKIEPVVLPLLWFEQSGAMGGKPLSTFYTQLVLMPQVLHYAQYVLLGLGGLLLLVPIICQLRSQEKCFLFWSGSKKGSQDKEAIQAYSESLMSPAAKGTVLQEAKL
# SR-BI uptake up: SR-BI HDL lipid transfer activation; CHO ldlA[mSR-BI] cells, DiI-HDL uptake fluorescence, 3 h; 100 = double the neutral-control signal; activation, % at 12.5 µM; 0.096% of 320,000 active; AID 504775;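 active means mean replicate activation of at least 60% and every replicate at or above 60%; inconclusive means mean or all-replicate condition met, but not both; inactive means mean below 60% and not all replicates reaching 60%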;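 further: 0% = median plate neutral-control signal and 100% = twice that signal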
#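 Test system: SR-BI-overexpressing, LDLR-lacking CHO cells; Also added: labelled HDL, 10 µg/mL; Measured by: bottom-read cell fluorescence after medium removal, ex 550/em 595 nm; Timing: 3 h uptake period with compound, 37 °C; Buffer or medium: F12, 0.5% BSA, 25 mM HEPES; Doses: single compound concentration, delivered by pin transfer.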
# H9c2 TAG inh: triacylglycerol accumulation inhibition; 0.66% of 230,000 active; H9c2 cells, Nile Red lipid (TAG) fluorescence; cells loaded with 200 µM oleic acid; inhibition, % at 12.5 µM;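 active means pattern-corrected inhibition of lipid staining of at least 50% with the nuclear-stain viability signal not falling by more than 50%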;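 further: 0% = DMSO wells and 100% = triacsin C control wells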
# SMARCA2 act: increases SMARCA2 function in MMTV reporter cells; MG213 cells, MMTV-luciferase reporter, dexamethasone, overnight; activation, % at 9.1 µM; 1% of 370,000 active; in the data active means activation above about 7.8%;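 further: 0% = vehicle wells and 100% = reference activator wells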
# SMARCA2 act conf: SMARCA2 activation, confirmation screen; shares compounds with SMARCA2 act; MG213 cells, MMTV-luciferase with dexamethasone, luminescence, overnight; MG213 cells expressing E1A, Rb sequestered; DMSO wells 0%, reference activator 100%; activation, % at 9.1 µM; 30% of 3,500 active;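 active means activation above its plate's cutoff, the mean activation of tested wells plus 3 SD, cut at about 7.9% in these data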
# VP16 Luc act: counter-screen for SMARCA2 activators: GAL4-VP16 luciferase reporter activation; shares compounds with SMARCA2 act; HEK293 GAL4-VP16 pG5luc reporter, luciferase luminescence; scaled: DMSO wells 0%, SAHA wells 100%; activation, % at 9.1 µM; 41% of 3,500 active;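 active means activation above the solvent-only control well mean plus 3 SD, averaged across control plates, cut at about 5.2% in these data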
# * marks the source's active call; other numbers are inactive results; ? = inconclusive; · = not tested or not shown.
SMILES,Vif imaging,SR-BI HDL uptake,SR-BI uptake up,H9c2 TAG inh,SMARCA2 act,SMARCA2 act conf,VP16 Luc act
COc1cccc(-c2cnc3c(NC=O)cc(-c4cccc(NC(C)=O)c4)cn23)c1,-6.8,·,·,24.9,1.9,·,·
CNc1nnc(-c2cc3cc(Cl)ccc3oc2=O)s1,0.7,-4.9,4.9,3.6,9.7*,10.4*,11.2*
Cc1cccnc1NC(=O)c1ccc([N+](=O)[O-])o1,4.1,-37.6,37.6,·,-1.3,·,·
COc1ccc(C(CC(=O)Nc2nccs2)n2cccc2)cc1 (stereo not given),9.1,8.6,-8.6,2.9,8.1*,4.5,10.0*
COC(=O)[C@]12C[C@H](CC(=O)N3CCN(C(=O)C4CC4)CC3)C(=O)N(Cc3ccccc3)C1=C[C@H](C(C)(C)C)O[C@@H]2C,·,·,·,·,-4.1,·,·
O=C(N=Nc1c(O)[nH]c2c(Cl)cc(Cl)cc12)c1ccccc1O,·,·,·,·,2.1,·,·
O=C(NC(CSSCC(NC(=O)c1ccccc1)C(=O)O)C(=O)O)c1ccccc1 (stereo not given),0.3,-13.2,13.2,·,1.6,·,·
CCCCCCC(=O)NC1CCCCN(Cc2cccc(Cl)c2)C1=O (stereo not given),·,·,·,·,3.8,·,·
O=C(N[C@H](Cc1ccccc1)C(=O)N1CCN(c2ccc(Cl)cn2)CC1)[C@H]1O[C@@H](n2ccc(=O)[nH]c2=O)[C@H](O)[C@@H]1O,·,·,·,·,-3.2,·,·
O=C(Nc1nc2ccccc2[nH]1)C1CCC1,-3.0,7.5,-7.5,-7.7,8.9*,3.2,8.7*
CN1CCN(S(=O)(=O)c2ccc(C#N)cc2)C(c2ccccc2)C1 (stereo not given),-4.6,-1.6,1.6,11.2,-2.0,·,·
CCN(CC)CCNc1ccc(CO)c2oc3cc(Cl)ccc3c(=O)c12,·,·,·,22.8,18.2*,28.7*,0.7
Cc1ccccc1NC(=S)c1ccc2ccccc2n1,0.1,10.5,-10.5,·,8.2*,16.0*,7.6*
C[n+]1c(-c2ccc(C=NNC(=O)c3ccc(C(=O)NN=Cc4ccc(-c5cn6ccccc6[n+]5C)cc4)cc3)cc2)cn2ccccc21,-9.0,-0.6,0.6,·,-0.4,·,·
Cc1cc2c(cc1C)CSC(c1ccc3ccccc3c1O)SC2,-6.2,1.8,-1.8,0.1,-9.3,·,·
COc1ccc(OC)c(CN(CC(C)C)S(=O)(=O)c2ccccc2Br)c1,·,·,·,·,-1.7,·,·
CCOC(=O)c1[nH]c2cc(OC)c(OC)cc2c1NC(=O)c1nonc1C,-4.4,37.4,-37.4,8.8,9.9*,-1.9,-1.8
COc1cccc(-c2cc3nc4c(c(NCC(C)(C)CN(C)C)n3n2)CCCC4)c1,2.9,18.3,-18.3,31.5,-3.1,·,·
Cn1cnc([N+](=O)[O-])c1Sc1ncn[nH]1,-3.7,-15.2,15.2,·,8.3*,0.8,0.2
C#CCNC(=O)C[C@H]1C[C@@]2(C(=O)OC)C(=C[C@H](C3CCCC3)O[C@@H]2C)N(Cc2ccccc2)C1=O,·,·,·,·,-3.7,·,·
O=c1c2ccccc2nnn1CSc1ccccc1F,-2.7,-4.1,4.1,·,11.2*,4.5,13.5*
CCCCc1c(-c2ccccc2OC)ncn1Cc1c(F)cccc1F,·,·,·,·,-7.9,·,·
Cn1nnnc1SCC(=O)Nc1nc2c(s1)CCCC2,26.1,-22.9,22.9,·,11.5*,5.8,9.0*
CN(C)c1ccc(C=C2C=C(c3ccccc3)OC2=O)cc1,·,·,·,-0.5,-1.7,·,·
COc1ccc2oc(=O)c(-c3nnc(NCc4ccco4)s3)cc2c1,-1.3,53.3,-53.3,19.8,15.2*,14.7*,6.5*
SMILES,Vif imaging,SR-BI HDL uptake,SR-BI uptake up,H9c2 TAG inh,SMARCA2 act,SMARCA2 act conf,VP16 Luc act
O=C(Nc1cccc(F)c1)c1ccc(-n2cncn2)c2ccoc12,0.9,·,·,30.3,11.7*,8.2*,8.7*
Cc1ccccc1NC(=O)c1ccc([N+](=O)[O-])o1,-0.8,-23.6,23.6,68.2,10.6*,11.2*,3.5
Cc1ccc(-c2cn(-c3ccccc3)c(SCC(N)=O)n2)cc1C,0.9,20.5,-20.5,·,9.8*,2.8,6.6*
CC(=O)c1ccc(NC(=O)Nc2ccc3c(c2)N(C)C(=O)CS3)cc1,-3.5,23.3,-23.3,6.0,-4.7,·,·
CC(=O)Nc1sc(C)c(C)c1CN1CCN(Cc2ccccc2)CC1,1.0,-18.4,18.4,10.6,-2.4,·,·
COC(=O)Cc1nnn2c1CC(OC)c1cc(Br)ccc1-2 (stereo not given),·,·,·,·,-2.2,·,·
Oc1ccc(Nc2nc(N3CCCC3)c3ccccc3n2)cc1,-30.8,-13.9,13.9,51.7*,10.0*,26.9*,-1.1
COc1ccc(C2=Nn3c(nnc3-c3ccccc3Cl)SC2)cc1OC1CCOC1 (stereo not given),1.4,-3.1,0.7,·,10.7*,18.0*,4.9
COc1ccc(NC(=O)c2sccc2C)cn1,-1.1,4.0,-4.0,15.1,14.1*,3.0,1.8
COC(=O)c1ccc(NCc2cc(O)ccc2O)cc1O,85.1*,-0.8,0.8,41.5,8.5*,6.1,2.9
C/C(=N\Nc1ccccn1)c1cccs1,-1.1,-27.2,27.2,4.7,10.0*,11.1*,6.4*
Cc1ccnc(Nc2nc(-c3ccc(O)cc3)cs2)c1,-6.9,25.2,-25.2,13.2,0.4,·,·
CCN(C[C@H]1N[C@@](Cc2ccccc2)(C(=O)OC)[C@H]2C(=O)N(Cc3ccccc3)C(=O)[C@@H]12)S(=O)(=O)c1ccc(C)cc1,-3.1,49.3,-49.3,14.3,10.2*,-6.6,-0.9
Cc1[nH]c2ccccc2c1CC(=O)Nc1ccc(Nc2ccncc2)cc1,·,·,·,·,-0.3,·,·
O=C(O)c1ccc(N/N=C/c2cc3c(cc2[N+](=O)[O-])OCO3)cc1,8.5,10.0,-10.0,-17.9,3.0,·,·
CCc1cccc(-n2c(C)cc(O)cc2=O)c1,·,·,·,·,-1.1,·,·
COC(=O)[C@@]12CCCCC=C1N(CCc1ccc(Cl)cc1)C(=O)[C@H]2CC(=O)NCc1ccc(C)o1,·,·,·,·,-1.0,·,·
CCC(O)(CC)C(=O)NN(C(=O)CCl)c1ccccc1,4.3,-59.5,59.5,20.5,8.7*,1.5,-0.1
Cn1c(N)c(C(=O)COC(=O)c2ccc(Cl)c(S(=O)(=O)N3CCCCC3)c2)c(=O)n(C)c1=O,-3.4,25.1,-25.1,·,11.6*,-0.7,-1.5
CCC(CO)NCc1ccc(OCC(=O)Nc2cccc(C(F)(F)F)c2)c(OC)c1 (stereo not given),-2.3,2.8,-2.8,·,-5.0,·,·
CCOC(=O)c1sc(=NC(=O)c2cccs2)n(C)c1C,7.4,·,·,11.4,11.9*,7.6,13.7*
NC(=O)c1ncn([C@@H]2O[C@H](C(=O)Nc3ccc(Oc4ccccc4)nc3)[C@@H](O)[C@H]2O)n1,·,·,·,·,-1.5,·,·
